Experimental data published in ChEMBL document CHEMBL4350958, “Rational Design of Short Peptide Variants by Using Kunitzin-RE, an Amphibian-Derived Bioactivity Peptide, for Acquired Potent Broad-Spectrum Antimicrobial and Improved Therapeutic Potential of Commensalism Coinfection of Pathogens” (J Med Chem, 2019).

What was measured:
[1] = Antibacterial activity against Salmonella pullorum ATCC 7913 measured after 24 hrs; format: functional, Salmonella enterica subsp. enterica serovar Pullorum; details: Salmonella enterica, ATCC 7913, 24 h
Outline: (§1)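 Broth microdilution adapted from NCCLS. Mid-log bacteria were diluted in MHB to a final (0.5–1) × 10^5 CFU mL−1. Peptides were serially diluted in 0.2% BSA and mixed with an equal volume of cells. After 24 h at 37 °C, MIC was read at A492 as the lowest concentration inhibiting 95% of growth. At least three independent experiments, each with three technical replicates.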

[2] = Therapeutic index, ratio of MHC10 for hemolytic activity in human RBC to MIC95 against Candida parapsilosis cgmcc2.3989; format: toxicity; details: human red blood cells (erythrocytes), read-out: TI
Outline: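 Therapeutic index = MHC divided by MIC. MHC is the lowest concentration giving >10% lysis of human RBC (1 h, 37 °C, 1-128 µM, A576). MIC is 95% growth inhibition by broth microdilution: bacteria in MHB 24 h at 37 °C; Candida in MOPS-buffered RPMI 1640 at (0.5–1) × 10^3 CFU mL−1, 48 h at 28 °C.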

Staphylococcus aureus [3] = experiment: Antibacterial activity against Staphylococcus aureus ATCC 29213 measured after 18 to 24 hrs in presence of CaCl2; format: functional
Escherichia coli [4] = experiment: Bactericidal activity against Escherichia coli K88 incubated for 24 hrs followed by replating on agar plate and measured after overnight incubation; format: functional; details: K88, 24 h, read-out: MBC>99.9
Outline: (§2)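 Mid-log bacteria diluted in MHB to (0.5–1) × 10^5 CFU/mL and mixed 1:1 with peptide serially diluted in 0.2% BSA. After 24 h at 37 °C, 50 μL of each mixture was plated on agar and incubated overnight. MBC taken as the lowest concentration killing >99.9% of cells. At least three independent experiments, each with three technical replicates.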

Escherichia coli [5] = experiment: Bactericidal activity against Escherichia coli 078 incubated for 24 hrs followed by replating on agar plate and measured after overnight incubation; format: functional; details: Escherichia coli, 078, 24 h; read-out: MBC>99.9
Outline: (§3)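 After the 24 h, 37 °C MHB microdilution (0.5–1 × 10^5 CFU mL−1 inoculum, peptides diluted in 0.2% BSA), 50 μL from each well was plated on agar and incubated overnight. MBC was taken as the lowest concentration killing >99.9% of cells. Three or more independent experiments, each with triplicate technical replicates.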

Salmonella typhimurium [6] = experiment: Antibacterial activity against Salmonella typhimurium ATCC 14028 measured after 24 hrs; format: functional, Salmonella enterica subsp. enterica serovar Typhimurium; details: Salmonella enterica, ATCC 14028, 24 h; outline: as §1
Candida albicans [7] = experiment: Antifungal activity against Candida albicans cgmcc2.2086 measured after 48 hrs in presence of KCl by broth microdilution method; format: functional; details: cgmcc2.2086, 48 h
Candida albicans [8] = experiment: Antifungal activity against Candida albicans cgmcc2.2086 measured after 48 hrs by broth microdilution method; format: functional; details: cgmcc2.2086, 48 h
Outline: (§4)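 Modified CLSI M27-A2 microdilution. Yeast colonies were diluted in MOPS-buffered RPMI 1640 to a final (0.5–1) × 10^3 CFU mL−1 and mixed with an equal volume of peptide serially diluted in 0.2% BSA. After 48 h at 28 °C, MIC was read at A492 as the lowest concentration inhibiting 95% of growth. At least three independent experiments, each with three technical replicates.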

Escherichia coli [9] = experiment: Antibacterial activity against Escherichia coli ATCC 25922 measured after 18 to 24 hrs in presence of ZnCl2; format: functional
Staphylococcus aureus [10] = experiment: Bactericidal activity against Staphylococcus aureus ATCC 29213 incubated for 24 hrs followed by replating on agar plate and measured after overnight incubation; format: functional; details: ATCC 29213, 24 h, read-out: MBC>99.9
Outline: (§5)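 After the 24 h, 37 °C MHB microdilution MIC assay, 50 μL from each well was plated on agar and incubated overnight. MBC taken as lowest peptide concentration killing >99.9% of cells. At least three independent experiments, each with three technical replicates.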

Escherichia coli [11] = experiment: Bactericidal activity against Escherichia coli ATCC 25922 incubated for 24 hrs followed by replating on agar plate and measured after overnight incubation; format: functional; details: ATCC 25922, 24 h, read-out: MBC>99.9; outline: as §3
Escherichia coli [12] = experiment: Antibacterial activity against Escherichia coli ATCC 25922 measured after 18 to 24 hrs in presence of NaCl; format: functional
Staphylococcus aureus [13] = experiment: Antibacterial activity against methicillin-resistant Staphylococcus aureus ATCC 43300 measured after 24 hrs; format: functional; details: ATCC 43300, 24 h
Outline: (§6)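 Broth microdilution modified from NCCLS. Mid-log bacteria at (0.5–1) × 10^5 CFU mL−1 in MHB, mixed with peptides serially diluted in 0.2% BSA. Incubated 24 h at 37 °C, read at A492. MIC taken as lowest concentration giving 95% growth inhibition. At least three independent experiments, each with three technical replicates.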

Escherichia coli [14] = experiment: Antibacterial activity against Escherichia coli ATCC 25922 measured after 18 to 24 hrs in presence of NH4Cl; format: functional
Salmonella typhimurium [15] = experiment: Bactericidal activity against Salmonella typhimurium C7731 incubated for 24 hrs followed by replating on agar plate and measured after overnight incubation; format: functional, Salmonella enterica subsp. enterica serovar Typhimurium; details: Salmonella enterica, C7731, 24 h; read-out: MBC>99.9; outline: as §2
Staphylococcus aureus [16] = experiment: Bactericidal activity against Staphylococcus aureus ATCC 25923 incubated for 24 hrs followed by replating on agar plate and measured after overnight incubation; format: functional; details: ATCC 25923, 24 h, read-out: MBC>99.9; outline: as §5
Escherichia coli [17] = experiment: Antibacterial activity against Escherichia coli UB1005 measured after 24 hrs; format: functional; details: UB1005, 24 h; outline: as §1
Staphylococcus aureus [18] = experiment: Antibacterial activity against Staphylococcus aureus ATCC 29213 measured after 24 hrs; format: functional; details: ATCC 29213, 24 h; outline: as §6
Erythrocyte = experiment: Hemolytic activity in human RBC measured after 1 hr; format: ADME, cell-based
Outline: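 Fresh healthy-donor human erythrocytes at ~1% (v/v) in PBS pH 7.4, mixed 1:1 with peptide (1–128 µM), 1 h at 37 °C. After centrifugation at 1000×g, supernatant hemoglobin read at 576 nm. Untreated cells set 0% and 0.1% Triton X-100 set 100%. MHC defined as the concentration giving >10% hemolysis. Three or more independent experiments, triplicates.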

Candida albicans [19] = experiment: Antifungal activity against Candida albicans cgmcc2.2086 measured after 48 hrs in presence of CaCl by broth microdilution method; format: functional; details: cgmcc2.2086, 48 h
Candida parapsilosis = experiment: Antifungal activity against Candida parapsilosis cgmcc2.3989 measured after 48 hrs by broth microdilution method; format: functional; details: Lodderomyces parapsilosis, cgmcc2.3989, 48 h; outline: as §4
[20] = tested on: Staphylococcus epidermidis; experiment: Bactericidal activity against Staphylococcus epidermidis ATCC 12228 incubated for 24 hrs followed by replating on agar plate and measured after overnight incubation; format: functional; details: ATCC 12228, 24 h, read-out: MBC>99.9; outline: as §2
Escherichia coli [21] = experiment: Antibacterial activity against Escherichia coli ATCC 25922 measured after 18 to 24 hrs in presence of MgCl2; format: functional
Pseudomonas aeruginosa = experiment: Antibacterial activity against Pseudomonas aeruginosa ATCC 27853 measured after 24 hrs; format: functional; details: ATCC 27853, 24 h; outline: as §1

Substance | MIC95 [1] [µM] | selectivity ratio [2] | MIC95 (Staphylococcus aureus [3]) [µM] | MBC (Escherichia coli [4]) [µM] | MBC (Escherichia coli [5]) [µM] | MIC95 (Salmonella typhimurium [6]) [µM] | MIC95 (Candida albicans [7]) [µM] | MIC95 (Candida albicans [8]) [µM] | MIC95 (Escherichia coli [9]) [µM] | MBC (Staphylococcus aureus [10]) [µM] | MBC (Escherichia coli [11]) [µM] | MIC95 (Escherichia coli [12]) [µM] | MIC95 (Staphylococcus aureus [13]) [µM] | MIC95 (Escherichia coli [14]) [µM] | MBC (Salmonella typhimurium [15]) [µM] | MBC (Staphylococcus aureus [16]) [µM] | MIC95 (Escherichia coli [17]) [µM] | MIC95 (Staphylococcus aureus [18]) [µM] | MHC10 (Erythrocyte) [µM] | MIC95 (Candida albicans [19]) [µM] | also measured
H-AARIILRTRFR-NH2 | 8 | 4 | 64 | 8 | 8 | 16 | > 128 | 128 | 8 | 32 | 16 | > 128 | 16 | 8 | 32 | 32 | 4 | 16 | > 128 | > 128 | MIC95 (Candida parapsilosis): 64 µM; MBC [20]: 32 µM; MIC95 (Escherichia coli [21]): 128 µM; MIC95 (Pseudomonas aeruginosa): > 128 µM
H-AARIILRWFRR-NH2 | 4 | 50.8 | 8 | 4 | 4 | 4 | 8 | 8 | 2 | 8 | 2 | 8 | 8 | 2 | 8 | 8 | 2 | 4 | > 128 | 32 | MIC95 (Candida parapsilosis): 4 µM; MBC [20]: 4 µM; MIC95 (Escherichia coli [21]): 2 µM; MIC95 (Pseudomonas aeruginosa): 8 µM
H-AARIILRWRFR-NH2 | 2 | 50.8 | 2 | 4 | 2 | 2 | 8 | 8 | 4 | 2 | 4 | 8 | 1 | 4 | 4 | 4 | 4 | 1 | > 128 | 32 | MIC95 (Candida parapsilosis): 4 µM; MBC [20]: 4 µM; MIC95 (Escherichia coli [21]): 4 µM; MIC95 (Pseudomonas aeruginosa): 4 µM
H-AARIILRYRFR-NH2 | 4 | 8 | 64 | 8 | 4 | 8 | 64 | 32 | 8 | 8 | 16 | > 128 | 4 | 8 | 8 | 16 | 4 | 4 | > 128 | 128 | MIC95 (Candida parapsilosis): 64 µM; MBC [20]: 4 µM; MIC95 (Escherichia coli [21]): 64 µM; MIC95 (Pseudomonas aeruginosa): 16 µM
H-AARRILRWIFR-NH2 | 4 | 40.3 | 8 | 8 | 4 | 4 | 16 | 8 | 8 | 8 | 4 | 64 | 8 | 4 | 8 | 8 | 4 | 4 | > 128 | 128 | MIC95 (Candida parapsilosis): 8 µM; MBC [20]: 8 µM; MIC95 (Escherichia coli [21]): 8 µM; MIC95 (Pseudomonas aeruginosa): 8 µM
